# Experimental data of several laboratories.
# Protocols differ between the studies behind these lines.
# Organism: Leishmania donovani
# Effect on: parasite growth
Structure (SMILES),test,system,conditions,measurement,result
CCCCCCCCCCCCCCCCOP(=O)([O-])OCC[N+](C)(C)C,resazurin,,"25 µM, 72 h, promastigote",inhibition,100%
N=C(N)c1ccc(OCCCCCOc2ccc(C(=N)N)cc2)cc1,resazurin,,"72 h, promastigote",IC90,8.77 µg/mL
c1ccc(CNc2nc(-c3ccccn3)nc3ccccc23)cc1,imaging,THP-1,"intracellular, amastigote",IC50,1.1 µM
COc1ccccc1-c1n[nH]c2nc(N[C@H]3CC[C@H](NS(=O)(=O)CCCOCCOCCN)CC3)ncc12,,,amastigote,EC50,4.21 µM
CCCCCCCC/C=C\CCCCCCCCCCCCOP(=O)([O-])OCC[N+](C)(C)C,resazurin,,"50 µM, 72 h, promastigote",inhibition,108%
COc1ccccc1-c1n[nH]c2nc(N[C@H]3CC[C@H](NS(=O)(=O)CCCOCCOCCNC(=O)OC(C)(C)C)CC3)ncc12,,,amastigote,EC50,1.36 µM
C[C@@H]1[C@H](O)[C@@H](C)/C=C/C=C/C=C/C=C/C=C/C=C/C=C/[C@H](O[C@@H]2O[C@H](C)[C@@H](O)[C@H](N)[C@@H]2O)C[C@@H]2O[C@](O)(C[C@@H](O)C[C@@H](O)[C@H](O)CC[C@@H](O)C[C@@H](O)CC(=O)O[C@H]1C)C[C@H](O)[C@H]2C(=O)O,MTT,,"48 h, promastigote",IC90,5.4 µM
COc1cc(NC(C)CCCNC(=S)NCCCC(C)Nc2cc(OC)cc3cccnc23)c2ncccc2c1.Cl.Cl (stereo not drawn),resazurin,,promastigote,IC50,4 to 9 µg/mL
COc1ccccc1-c1n[nH]c2nc(NC3CCN(C(=O)Cc4ccc(OCCOCCN)cc4)CC3)ncc12,,THP-1,"intracellular, amastigote",EC50,26.7 µM
c1ccc(CN2CCN(c3nc(-c4ccccn4)nc4ccccc34)CC2)cc1,imaging,THP-1,"intracellular, amastigote",IC50,2.6 µM
COc1cc(NC(C)CCCNC(=S)NCCCC(C)Nc2cc(OC)cc3ccc(C(C)(C)C)nc23)c2nc(C(C)(C)C)ccc2c1.Cl.Cl (stereo not drawn),resazurin,,promastigote,IC90,20 to 31 µg/mL
COc1ccccc1-c1n[nH]c2nc(NC3CCN(C(=O)Cc4ccc(OCCOCCNC(=O)OC(C)(C)C)cc4)CC3)ncc12,,,amastigote,EC50,4.2 µM
